From ChEMBL document CHEMBL2346577, “Isolation, structure, and biological activity of Phaeofungin, a cyclic lipodepsipeptide from a Phaeosphaeria sp. Using the Genome-Wide Candida albicans Fitness Test” (J Nat Prod, 2013)
In brackets after ≈: the same amount, converted by molar mass. Activity calls are given as the source filed them. No cut-off for these calls is given here. Numbered stars: 1 amine (or outer) side, 2 acyl side, 3 side chain; on linkers, the order of the positions; unused ones are H or OH. Bridge positions count the residues as written; N and C are the ends. Square brackets hold non-standard residues; d marks the D form. Peptide text beside a SMILES is read from it. * marks the point of attachment. ξ: configuration not given here. X2 = CCCCCCCCCCCCC(C)C(CC(=O)[*:1])O[*:2]; X1 = CCCCCCCCCCCCC(C)(O)C(O)CC(=O)*; ξhSer = NC(CCO)C(=O)O

Legend:
Candida albicans [1] = experiment: Induction of ATP release from cytoplasm of Candida albicans isolate 2323 at >MIC by Promega Bactiter Glo assay; assay type: functional, organism-based
Outline: (§1)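 ATP leaking from fungal cells exposed to compound was measured by BacTiter Glo luminescence per manufacturer's instructions, in parallel with whole-cell growth inhibition across a concentration series. Release was referenced to basal ATP release in the assay and to total ATP release for each strain.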

Candida albicans [2] = experiment: Induction of ATP release from cytoplasm of Candida albicans SC5314 at >MIC by Promega Bactiter Glo assay; assay type: functional, organism-based; outline: as §1
Candida albicans [3] = experiment: Induction of ATP release from cytoplasm of Candida albicans isolate 2323 at 0.1 to 25 ug/ml by Promega Bactiter Glo assay; assay type: functional, organism-based
Outline: (§2)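 Release of cytoplasmic ATP from whole C. albicans cells (strains 2323 and SC5314) exposed to compound, measured with the BacTiter Glo luminescence kit per manufacturer's instructions. Read alongside whole-cell growth inhibition in the same strains, and compared with basal ATP release and total releasable ATP for each strain.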

Candida albicans [4] = experiment: Induction of ATP release from cytoplasm of Candida albicans SC5314 at 0.1 to 25 ug/ml by Promega Bactiter Glo assay; assay type: functional, organism-based; outline: as §2
Candida albicans [5] = experiment: Antifungal activity against Candida albicans expressing CMD1 deletion mutant assessed as inhibition of fungal growth; assay type: functional, organism-based
Candida albicans [6] = experiment: Antifungal activity against Candida albicans expressing DIP5 deletion mutant assessed as inhibition of fungal growth; assay type: functional, organism-based
Candida albicans [7] = experiment: Antifungal activity against Candida albicans expressing CRZ1 deletion mutant assessed as inhibition of fungal growth; assay type: functional, organism-based
Aspergillus fumigatus [8] = experiment: Antifungal activity against Aspergillus fumigatus MF5668 assessed as inhibition of fungal growth after 48 hrs; assay type: functional; conditions: MF5668, 48 h
Outline: (§3)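 Broth dilution against each fungal strain. Inoculum 10^5 CFU/mL, compound in 2-fold serial dilution in growth medium at 37 °C. MIC is the lowest concentration inhibiting visible growth; MIC80 (prominent inhibition, MEC for Aspergillus) also read. Incubation 24 h, except 48 h for A. fumigatus.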

Nakaseomyces glabratus = experiment: Antifungal activity against Candida glabrata MY1381 assessed as inhibition of fungal growth after 24 hrs; assay type: functional; conditions: MY1381, 24 h; outline: as §3
Pichia kudriavzevii = experiment: Antifungal activity against Candida krusei ATCC 6258 assessed as inhibition of fungal growth after 24 hrs; assay type: functional; conditions: ATCC 6258, 24 h; outline: as §3
Candida tropicalis = experiment: Antifungal activity against Candida tropicalis MY1012 assessed as inhibition of fungal growth after 24 hrs; assay type: functional; conditions: MY1012, 24 h; outline: as §3
Candida parapsilosis = experiment: Antifungal activity against Candida parapsilosis ATCC 22019 assessed as inhibition of fungal growth after 24 hrs; assay type: functional; conditions: Lodderomyces parapsilosis, ATCC 22019, 24 h; outline: as §3
[9] = tested on: Trichophyton mentagrophytes; experiment: Antifungal activity against Trichophyton mentagrophytes MF7004 assessed as inhibition of fungal growth after 96 hrs; assay type: functional; conditions: MF7004, 96 h
Outline: (§4)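 Whole-cell growth assay with incubation of 24 h for most strains, 48 h for A. fumigatus and 96 h for T. mentagrophytes. MIC is the lowest concentration inhibiting visible growth. MIC80 is prominent growth inhibition, also called MEC for Aspergillus.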

Candida albicans [10] = experiment: Antifungal activity against Candida albicans MY1055 assessed as inhibition of fungal growth after 24 hrs in presence of 50% mouse serum; assay type: functional; conditions: MY1055, 24 h
Clavispora lusitaniae = experiment: Antifungal activity against Candida lusitaniae MY1396 assessed as inhibition of fungal growth after 24 hrs; assay type: functional; conditions: MY1396, 24 h; outline: as §4
Candida albicans [11] = experiment: Antifungal activity against Candida albicans MY1055 assessed as inhibition of fungal growth after 24 hrs; assay type: functional; conditions: MY1055, 24 h; outline: as §3
Aspergillus fumigatus [12] = experiment: Antifungal activity against Aspergillus fumigatus MF5668 assessed as inhibition of fungal growth after 48 hrs in presence of 50% human serum; assay type: functional; conditions: MF5668, 48 h; outline: as §4
Staphylococcus aureus = experiment: Antimicrobial activity against Staphylococcus aureus MB2865 assessed as inhibition of microbial growth after 24 hrs; assay type: functional; conditions: MB2865, 24 h
Candida albicans [13] = experiment: Induction of ATP release from cytoplasm of Candida albicans isolate 2323 at 0.2 to 50 ug/ml by Promega Bactiter Glo assay; assay type: functional, organism-based; outline: as §2
Mus musculus [14] = experiment: Toxicity in DBA/2N mouse assessed as induction of lethality at 6.25 mg/kg, ip; assay type: organism-based; design: dose 6.25 mg/kg, route intraperitoneal; conditions: in vivo
Candida albicans [15] = experiment: Induction of ATP release from cytoplasm of Candida albicans SC5314 at 0.2 to 50 ug/ml by Promega Bactiter Glo assay; assay type: functional, organism-based; outline: as §2
Candida albicans [16] = experiment: Antifungal activity against Candida albicans expressing RTA1+/- gene assessed as inhibition of fungal growth; assay type: functional, organism-based
Mus musculus [17] = experiment: Toxicity in DBA/2N mouse assessed as induction of lethality at >12.5 mg/kg, ip; assay type: organism-based; conditions: in vivo
Candida albicans [18] = experiment: Antifungal activity against Candida albicans expressing AUR+/- gene assessed as inhibition of fungal growth; assay type: functional, organism-based

| SMILES | Activity (Candida albicans [1]) | Activity (Candida albicans [2]) | growth inhibition (GI) (Candida albicans [5]) | growth inhibition (GI) (Candida albicans [6]) | growth inhibition (GI) (Candida albicans [7]) | MIC (Aspergillus fumigatus [8]) | MIC (Nakaseomyces glabratus) | MIC (Pichia kudriavzevii) | MIC (Candida tropicalis) | MIC (Candida parapsilosis) | MIC [9] | MIC (Candida albicans [10]) | MIC (Clavispora lusitaniae) | MIC (Candida albicans [11]) | MIC (Aspergillus fumigatus [12]) | MIC (Staphylococcus aureus) | other results |
| --- | --- | --- | --- | --- | --- | --- | --- | --- | --- | --- | --- | --- | --- | --- | --- | --- | --- |
| C[C@@H]1[C@H](O)[C@@H](C)/C=C/C=C/C=C/C=C/C=C/C=C/C=C/[C@H](O[C@@H]2O[C@H](C)[C@@H](O)[C@H](N)[C@@H]2O)C[C@@H]2O[C@](O)(C[C@@H](O)C[C@@H](O)[C@H](O)CC[C@@H](O)C[C@@H](O)CC(=O)O[C@H]1C)C[C@H](O)[C@H]2C(=O)O | inactive | inactive | – | – | – | – | – | – | – | – | – | – | – | – | – | – | – |
| CCCCCCCCCCCCC(C)C1CC(=O)N[C@@H](C)C(=O)NC(CCO)C(=O)N[C@@H](CCC(=O)O)C(=O)NCC(=O)N[C@@H](CO)C(=O)N[C@H](CC(N)=O)C(=O)N[C@H]([C@H](C)O)C(=O)NC(CCO)C(=O)O1 (some centres undefined) (A[ξhSer]EGS[dN][dT][ξhSer]; linker N-C via X2) | – | – | Active | inactive | Active | – | – | – | – | – | – | – | – | – | – | – | Activity (Candida albicans [3]): inactive; Activity (Candida albicans [4]): inactive |
| CCCCCCCCCCCCC(C)(O)C(O)CC(=O)N[C@@H](CO)C(=O)N[C@@H](C)C(=O)N[C@@H](CC(=O)O)C(=O)N[C@@H](C)C(=O)N[C@@H](CO)C(=O)N[C@@H](CO)C(=O)N[C@H](C(=O)O)[C@@H](C)O (some centres undefined) (X1-SADASST-OH) | – | – | – | – | – | > 32 µg/mL | > 32 µg/mL | > 32 µg/mL | > 32 µg/mL | > 32 µg/mL | > 32 µg/mL | > 32 µg/mL | > 32 µg/mL | > 32 µg/mL | > 32 µg/mL | > 32 µg/mL | – |
| CC[C@H](C)C[C@H](C)CCCCCCCCC(=O)N[C@H]1C[C@@H](O)[C@@H](NCCN)NC(=O)[C@@H]2[C@@H](O)CCN2C(=O)[C@H]([C@H](O)CCN)NC(=O)[C@H]([C@H](O)[C@@H](O)c2ccc(O)cc2)NC(=O)[C@@H]2C[C@@H](O)CN2C(=O)[C@H]([C@@H](C)O)NC1=O [CASPOFUNGIN] | Active | Active | – | – | – | 32 µg/mL (≈ 29.3 µM) | 0.25 µg/mL (≈ 0.229 µM) | 1 µg/mL (≈ 0.915 µM) | – | 0.5 µg/mL (≈ 0.457 µM) | 32 µg/mL (≈ 29.3 µM) | 0.25 µg/mL | < 0.03 µg/mL | 0.5 µg/mL (≈ 0.457 µM) | 32 µg/mL | > 32 µg/mL | – |
| CCCCCCCCCCCC(C)(O)C1CC(=O)N[C@@H](CO)C(=O)N[C@H](C)C(=O)N[C@H](CC(=O)O)C(=O)N[C@@H](C)C(=O)N[C@H](CO)C(=O)N[C@H](CO)C(=O)N[C@H]([C@@H](C)O)C(=O)O1 (some centres undefined) [PHAEOFUNGIN] | – | – | inactive | inactive | inactive | 16 µg/mL (≈ 18 µM) | > 32 µg/mL | > 32 µg/mL | > 32 µg/mL | > 32 µg/mL | 4 µg/mL (≈ 4.49 µM) | > 32 µg/mL | 32 µg/mL (≈ 36 µM) | 32 µg/mL (≈ 36 µM) | > 32 µg/mL | > 32 µg/mL | minimal effective concentration (Aspergillus fumigatus [8]; read-out: MEC): 8 µg/mL; Activity (Candida albicans [13]): Active; Activity (Mus musculus [14]): Non-toxic; MIC80 (Pichia kudriavzevii): 32 µg/mL (≈ 36 µM); Activity (Candida albicans [15]): Active; MIC80 (Candida parapsilosis): 32 µg/mL (≈ 36 µM); growth inhibition (GI) (Candida albicans [16]): Active; Activity (Mus musculus [17]): Dose-dependent effect; MIC80 (Candida albicans [11]): 16 µg/mL (≈ 18 µM); growth inhibition (GI) (Candida albicans [18]): Active |
